Results pooled from the literature.
Each line is one published result; the experiments were not run side by side.
MTNR1A: Melatonin receptor type 1A (MTNR1A, Homo sapiens, UniProt P48039)

| Structure (SMILES) | target | assay | system | setting | endpoint | value |
| --- | --- | --- | --- | --- | --- | --- |
| COc1ncccc1-c1cnn2ccc(N3CCN(C(=O)OC(C)C)CC3)nc12 | Activin receptor type-2B (ACVR2B, Homo sapiens, UniProt Q13705) | binding, competition with immobilised ligand | – | 1 µM | remaining binding | 69% |
| CCN(CC)CCCC[C@H](NC(=O)[C@H](CC(C)C)NC(=O)[C@H](C)NC(=O)[C@H](Cc1ccccc1)NC(=O)c1ccc(C(C)(C)C)cc1)C(=O)N[C@@H](CO)C(=O)OC | MTNR1A | ligand displacement, radioligand | – | 10 µM | remaining binding | 92.1% |
| C#Cc1n[nH]c2c(-c3cn([C@@H](C)c4ccccn4)c(=O)[nH]c3=O)cc(F)cc12 | Aurora kinase C (AURKC, Homo sapiens, UniProt Q9UQB9) | enzyme activity, inhibitor | – | 0.1 µM | inhibition | 1.4% |
| Cc1nn(C)cc1-c1nc2c(N3CCN(Cc4ccc(Cl)cc4)CC3)c(Cl)cnc2[nH]1 | Tyrosine-protein kinase receptor Tie-1 (TIE1, Homo sapiens, UniProt P35590) | binding, competition with immobilised ligand | – | 1 µM | remaining binding | 47% |
| CN[C@@]1(c2ccccc2Cl)CCCCC1=O | Fatty-acid amide hydrolase 1 (FAAH, Homo sapiens, UniProt O00519) | enzyme activity, inhibitor | – | 30 µM | inhibition | 11% |
| COc1ccc2cccc(C(CO)CNC(=O)CF)c2c1 (stereo not drawn) | MTNR1A | β-arrestin recruitment, agonist | CHO-K1 | 90 min | Emax | 101% |
| Nc1ncc(-c2nc(N3CCOCC3)nc(N3CCOCC3)n2)c(C(F)F)n1 | Aurora kinase A (AURKA, Homo sapiens, UniProt O14965) | binding, competition with immobilised ligand | – | 10 µM | remaining binding | 52% |
| CCC(N)Cc1cc(OC)c(COC)cc1OC (stereo not drawn) | 5-hydroxytryptamine receptor 2C (HTR2C, Homo sapiens, UniProt P28335) | G protein activation, agonist, BRET | – | – | Emax | 82% |
| COc1ccc2[nH]cc(CCNC(=O)CI)c2c1 | MTNR1A | β-arrestin recruitment, agonist | CHO-K1 | 90 min | Emax | 92% |
